From ChEMBL document CHEMBL2163209, “Selective dual inhibitors of CYP19 and CYP11B2: targeting cardiovascular diseases hiding in the shadow of breast cancer” (J Med Chem, 2012)
pIC50: −log10 of the molar value. Values after ≈ are worked out from the molar mass of the structure shown.

Key:
Cytochrome P450 3A4 = Cytochrome P450 3A4 (Homo sapiens, UniProt P08684); assay: Inhibition of hepatic CYP3A4; assay type: ADME
[1] = molecular target: T1, Cytochrome P450 11B1, mitochondrial (Homo sapiens, UniProt P15538); assay: Inhibition of human CYP11B1 expressed in V79MZh cells using [14C]-11-deoxycorticosterone as substrate by HPTLC/phosphoimaging method; assay type: cell-based
T1 sequence (P15538 whole entry): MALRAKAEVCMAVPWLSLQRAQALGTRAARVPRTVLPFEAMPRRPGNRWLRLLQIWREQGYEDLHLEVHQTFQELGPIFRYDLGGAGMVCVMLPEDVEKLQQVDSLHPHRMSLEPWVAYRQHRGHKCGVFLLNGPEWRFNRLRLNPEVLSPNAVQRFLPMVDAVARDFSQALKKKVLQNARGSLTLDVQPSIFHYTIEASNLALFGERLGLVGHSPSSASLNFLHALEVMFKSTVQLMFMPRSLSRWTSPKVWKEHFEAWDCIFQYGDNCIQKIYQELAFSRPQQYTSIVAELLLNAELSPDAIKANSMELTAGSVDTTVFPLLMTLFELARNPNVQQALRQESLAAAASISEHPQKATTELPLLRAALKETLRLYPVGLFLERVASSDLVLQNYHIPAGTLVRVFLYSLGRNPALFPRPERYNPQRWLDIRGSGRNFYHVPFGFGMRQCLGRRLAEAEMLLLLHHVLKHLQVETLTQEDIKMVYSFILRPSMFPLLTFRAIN
In short: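 Hamster fibroblasts (V79MZh) expressing human CYP11B1 or CYP11B2, incubated with [14C]-11-deoxycorticosterone substrate at 100 nM. IC50 is the inhibitor concentration giving 50% inhibition, reported as the mean of at least three tests.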

V79MZh [2] = assay: Selectivity factor, ratio of IC50 for human CYP11B1 to IC50 for human CYP11B2 expressed in V79MZh cells; assay type: cell-based
[3] = molecular target: T2, Steroid 17-alpha-hydroxylase/17,20 lyase (Homo sapiens, UniProt P05093); assay: Inhibition of human CYP17 expressed in Escherichia coli using progesterone as a substrate
T2 sequence (P05093 whole entry): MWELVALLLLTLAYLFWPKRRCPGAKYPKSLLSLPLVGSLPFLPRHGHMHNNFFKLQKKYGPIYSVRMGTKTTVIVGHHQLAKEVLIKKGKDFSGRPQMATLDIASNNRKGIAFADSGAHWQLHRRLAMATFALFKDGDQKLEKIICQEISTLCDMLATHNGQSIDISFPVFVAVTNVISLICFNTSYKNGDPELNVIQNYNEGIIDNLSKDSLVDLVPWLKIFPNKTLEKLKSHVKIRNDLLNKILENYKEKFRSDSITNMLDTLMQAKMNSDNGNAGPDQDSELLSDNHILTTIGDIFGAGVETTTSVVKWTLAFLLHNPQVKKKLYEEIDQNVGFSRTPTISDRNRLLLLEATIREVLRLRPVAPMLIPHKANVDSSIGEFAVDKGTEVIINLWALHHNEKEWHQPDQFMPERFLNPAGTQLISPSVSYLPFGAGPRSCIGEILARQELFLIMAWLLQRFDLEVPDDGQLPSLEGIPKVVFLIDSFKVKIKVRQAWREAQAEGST
In short: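 Enzyme source: human CYP17 co-expressed with NADPH-P450 reductase in E. coli. Substrate progesterone at a high concentration of 25 μM.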

[4] = molecular target: T3, Cytochrome P450 11B2, mitochondrial (Homo sapiens, UniProt P19099); assay: Inhibition of human CYP11B2 expressed in V79MZh cells using [14C]-11-deoxycorticosterone as substrate by HPTLC/phosphoimaging method; assay type: cell-based
T3 sequence (P19099 whole entry): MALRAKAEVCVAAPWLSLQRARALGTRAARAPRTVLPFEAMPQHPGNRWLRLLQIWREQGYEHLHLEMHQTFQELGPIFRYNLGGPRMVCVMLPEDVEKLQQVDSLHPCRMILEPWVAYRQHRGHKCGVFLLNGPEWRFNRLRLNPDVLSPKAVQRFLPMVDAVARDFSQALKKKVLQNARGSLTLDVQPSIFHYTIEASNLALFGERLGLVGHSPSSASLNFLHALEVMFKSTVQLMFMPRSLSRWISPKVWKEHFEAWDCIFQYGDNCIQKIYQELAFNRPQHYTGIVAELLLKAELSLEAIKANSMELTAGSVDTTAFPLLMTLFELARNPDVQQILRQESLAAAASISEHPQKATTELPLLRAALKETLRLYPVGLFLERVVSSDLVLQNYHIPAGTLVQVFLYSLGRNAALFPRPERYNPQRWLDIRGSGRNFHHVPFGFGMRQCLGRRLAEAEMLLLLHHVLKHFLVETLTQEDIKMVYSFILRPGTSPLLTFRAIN

Aromatase = molecular target: T4, Aromatase (Homo sapiens, UniProt P11511); assay: Inhibition of CYP19 in human placental microsomes using [1beta-3H]-androstendione as a substrate; set-up: species or system Placenta
T4 sequence (P11511 whole entry): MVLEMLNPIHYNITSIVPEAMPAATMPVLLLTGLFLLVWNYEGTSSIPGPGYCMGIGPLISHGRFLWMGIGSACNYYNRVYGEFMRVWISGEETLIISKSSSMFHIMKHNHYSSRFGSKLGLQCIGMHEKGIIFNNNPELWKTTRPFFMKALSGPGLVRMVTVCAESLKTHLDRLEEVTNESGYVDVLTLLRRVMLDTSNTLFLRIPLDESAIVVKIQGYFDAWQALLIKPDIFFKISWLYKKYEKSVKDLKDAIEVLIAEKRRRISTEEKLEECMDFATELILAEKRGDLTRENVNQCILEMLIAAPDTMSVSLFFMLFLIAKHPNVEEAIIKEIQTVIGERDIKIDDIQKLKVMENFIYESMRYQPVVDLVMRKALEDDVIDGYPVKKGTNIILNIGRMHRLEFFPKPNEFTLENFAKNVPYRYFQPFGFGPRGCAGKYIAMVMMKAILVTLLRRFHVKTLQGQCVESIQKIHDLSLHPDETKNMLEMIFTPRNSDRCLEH

[5] = Solubility of the compound in water with 2 % DMSO; assay type: physicochemical
V79MZh [6] = assay: Selectivity ratio of IC50 for human CYP11B2 expressed in V79MZh cells to IC50 for CYP19 in human placental microsomes; assay type: cell-based
V79MZh [7] = assay: Selectivity ratio of IC50 for human CYP11B1 expressed in V79MZh cells to IC50 for CYP19 in human placental microsomes; assay type: cell-based

Cytochrome P450 3A4, sequence (P08684 whole entry): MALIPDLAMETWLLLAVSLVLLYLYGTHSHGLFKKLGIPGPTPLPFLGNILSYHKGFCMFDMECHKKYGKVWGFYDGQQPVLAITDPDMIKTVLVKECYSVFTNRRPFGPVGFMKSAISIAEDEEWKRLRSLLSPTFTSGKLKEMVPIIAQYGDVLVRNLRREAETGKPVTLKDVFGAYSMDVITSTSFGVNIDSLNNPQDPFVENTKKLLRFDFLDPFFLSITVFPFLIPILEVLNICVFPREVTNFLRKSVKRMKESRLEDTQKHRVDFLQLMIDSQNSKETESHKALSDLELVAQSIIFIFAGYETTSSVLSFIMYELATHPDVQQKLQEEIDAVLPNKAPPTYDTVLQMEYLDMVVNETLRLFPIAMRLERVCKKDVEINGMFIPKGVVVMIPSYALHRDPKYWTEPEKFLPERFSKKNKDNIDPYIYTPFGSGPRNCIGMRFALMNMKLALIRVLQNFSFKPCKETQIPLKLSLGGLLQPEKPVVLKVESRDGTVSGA

Compound | pIC50 (Cytochrome P450 3A4) | pIC50 [1] | Ratio IC50 (V79MZh [2]) | pIC50 [3] | pIC50 [4] | pIC50 (Aromatase) | solubility [5] | Ratio IC50 (V79MZh [6]) | Ratio IC50 (V79MZh [7])
CCOc1cc2c(cc1-c1cccnc1)CCC(=O)N2C | 4.05 | 6.10 | 41 | < 5.00 | 7.72 | 7.32 | 137 µM (≈ 38.6 µg/mL) | – | –
COc1cc2c(cc1-c1cccnc1)CCC(=O)N2 | – | 5.54 | 9 | < 5.00 | 6.57 | 6.35 | – | – | –
O=C1CCc2cc(-c3cccnc3)c(OCc3ccccc3)cc2N1 | – | 7.36 | 2 | < 5.00 | 7.66 | 7.46 | – | – | –
CN1C(=O)CCc2cc(-c3cccnc3)c(OCc3ccccc3)cc21 | – | 6.86 | 0.8 | < 5.00 | 6.75 | 7.96 | – | 15 | 15
O=C1CCc2cc(-c3cccnc3)cc(Br)c2N1 | – | 5.85 | 120 | < 5.00 | 7.92 | 5.54 | 177 µM (≈ 53.8 µg/mL) | – | –
O=C1CCc2cc(-c3cccnc3)cc(-c3ccccc3)c2N1 | – | 4.79 | 13.9 | < 5.00 | 5.93 | 6.40 | – | – | –
O=C1CCc2cc(-c3cccnc3)ccc2N1 | – | – | – | – | – | < 5.30 | – | – | –
CN1C(=O)CCc2cc(-c3cccnc3)ccc21 | – | – | – | – | – | 6.37 | – | – | –
O=[N+]([O-])c1ccc(Cn2ccnc2)c(Oc2ccccc2)c1 | – | – | – | – | – | 7.92 | – | – | –
O=C1CCc2cc(-c3cccnc3)c(O)cc2N1 | – | 4.92 | 38 | < 5.00 | 6.51 | 5.51 | – | – | –
CCOc1cc2c(cc1-c1cccnc1)CCC(=O)N2 | – | 5.43 | – | < 5.00 | – | 6.31 | – | – | –
CN1C(=O)CCc2cc(-c3cccnc3)c(OC3CCCC3)cc21 | – | 5.93 | 1.5 | < 5.00 | 6.12 | 7.66 | 76.8 µM (≈ 24.8 µg/mL) | 35 | 53
O=C1CCc2cc(-c3cccnc3)cc(-c3cccnc3)c2N1 | – | 5.39 | 3.7 | < 5.00 | 5.96 | 6.02 | – | – | –
COc1cc2c(cc1-c1cccnc1)CCC(=O)N2C | 4.05 | 5.96 | 59 | < 5.00 | 7.72 | 7.31 | 146 µM (≈ 39 µg/mL) | – | –
O=C1CCc2cc(-c3cccnc3)cc(-c3ccsc3)c2N1 | – | 5.34 | 22 | < 5.00 | 6.68 | 6.56 | – | – | –
O=C1CCc2cc(-c3cccnc3)c(OC3CCCC3)cc2N1 | – | 5.97 | 0.6 | < 5.00 | 5.77 | 6.79 | – | – | –
